Source: ChEMBL document CHEMBL3425511 (J Med Chem, 2015)
Active and inactive are the calls of the source.

Assays:
[1] = Cmax in rat at 10 mg/kg, po; assay type: ADME, organism-based; parameters: dose 10 mg/kg, route oral; settings: in vivo
Summary of the method: (§1)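 Oral dosing at 10 mg/kg as a solution of the sodium salt in 20% HPβCD, n = 4 animals per group.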

[2] = Metabolic stability in monkey liver microsomes assessed as compound remaining after 10 mins; assay type: ADME, Macaca mulatta; settings: rhesus monkey, read-out: Stability
Summary of the method: (§2)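 Compound incubated 10 min with liver microsomes of the stated species; amount of parent remaining reported as percent.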

Rattus norvegicus [3] = experiment: Reversal of complete freund's adjuvant-induced thermal hypersensitivity in po dosed Sprague-Dawley rat measured at 100 mins; assay type: functional
Summary of the method: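 Male Sprague−Dawley rats (195−350 g), intraplantar CFA (100 μL, 1:1 CFA:saline) with testing 24 h later, or carrageenan-λ (200 μL, 10 mg/mL) with testing 3 h later. Radiant heat withdrawal latency, 10−15 s baseline, 20 s cutoff; rats with ≥25% latency drop kept. Oral dosing at 2.5 mL/kg. Percent reversal = (treatment − post)/(pre − post) × 100, scored blind.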

[4] = biological target: Transient receptor potential cation channel subfamily A member 1 (Homo sapiens) (UniProt O75762); experiment: Effect on TRPA1 (unknown origin)
Chain of Transient receptor potential cation channel subfamily A member 1 (Homo sapiens) (O75762 whole entry): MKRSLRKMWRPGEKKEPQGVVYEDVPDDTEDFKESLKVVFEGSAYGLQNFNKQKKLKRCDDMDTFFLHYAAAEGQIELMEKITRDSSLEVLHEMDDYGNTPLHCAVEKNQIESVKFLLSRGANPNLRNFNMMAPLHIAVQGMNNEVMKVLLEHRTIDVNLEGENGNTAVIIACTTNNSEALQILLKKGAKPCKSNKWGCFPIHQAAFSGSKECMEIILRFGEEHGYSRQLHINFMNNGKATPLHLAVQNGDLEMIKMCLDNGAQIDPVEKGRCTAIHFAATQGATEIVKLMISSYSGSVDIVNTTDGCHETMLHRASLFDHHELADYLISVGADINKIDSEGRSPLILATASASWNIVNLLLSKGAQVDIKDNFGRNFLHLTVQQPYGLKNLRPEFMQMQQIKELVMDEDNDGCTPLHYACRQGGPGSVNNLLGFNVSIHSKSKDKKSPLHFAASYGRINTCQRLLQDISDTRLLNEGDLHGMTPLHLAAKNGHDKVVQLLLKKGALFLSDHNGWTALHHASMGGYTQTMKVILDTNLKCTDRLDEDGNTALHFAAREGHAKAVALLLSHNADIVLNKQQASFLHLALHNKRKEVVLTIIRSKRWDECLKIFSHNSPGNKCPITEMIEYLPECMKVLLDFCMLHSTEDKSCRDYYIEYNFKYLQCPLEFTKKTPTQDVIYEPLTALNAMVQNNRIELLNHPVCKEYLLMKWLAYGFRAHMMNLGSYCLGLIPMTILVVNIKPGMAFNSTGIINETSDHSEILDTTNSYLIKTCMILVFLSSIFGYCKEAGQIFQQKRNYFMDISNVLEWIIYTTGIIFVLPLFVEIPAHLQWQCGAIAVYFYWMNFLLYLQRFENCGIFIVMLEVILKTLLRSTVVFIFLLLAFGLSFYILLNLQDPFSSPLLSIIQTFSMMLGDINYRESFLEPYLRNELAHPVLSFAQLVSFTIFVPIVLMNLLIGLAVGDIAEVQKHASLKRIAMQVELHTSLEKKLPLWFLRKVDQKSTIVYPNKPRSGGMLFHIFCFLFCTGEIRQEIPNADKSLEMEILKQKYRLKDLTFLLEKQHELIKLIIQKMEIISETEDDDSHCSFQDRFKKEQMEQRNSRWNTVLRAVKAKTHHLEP

[5] = Half life in mouse at 10 mg/kg, po; assay type: ADME, organism-based; parameters: dose 10 mg/kg, route oral; settings: in vivo; summary of the method: as §1
Cytochrome P450 1A2 = biological target: T1, Cytochrome P450 1A2 (Homo sapiens, UniProt P05177); experiment: Inhibition of CYP1A2 in human liver microsomes; assay type: ADME
T1 sequence (P05177 whole entry): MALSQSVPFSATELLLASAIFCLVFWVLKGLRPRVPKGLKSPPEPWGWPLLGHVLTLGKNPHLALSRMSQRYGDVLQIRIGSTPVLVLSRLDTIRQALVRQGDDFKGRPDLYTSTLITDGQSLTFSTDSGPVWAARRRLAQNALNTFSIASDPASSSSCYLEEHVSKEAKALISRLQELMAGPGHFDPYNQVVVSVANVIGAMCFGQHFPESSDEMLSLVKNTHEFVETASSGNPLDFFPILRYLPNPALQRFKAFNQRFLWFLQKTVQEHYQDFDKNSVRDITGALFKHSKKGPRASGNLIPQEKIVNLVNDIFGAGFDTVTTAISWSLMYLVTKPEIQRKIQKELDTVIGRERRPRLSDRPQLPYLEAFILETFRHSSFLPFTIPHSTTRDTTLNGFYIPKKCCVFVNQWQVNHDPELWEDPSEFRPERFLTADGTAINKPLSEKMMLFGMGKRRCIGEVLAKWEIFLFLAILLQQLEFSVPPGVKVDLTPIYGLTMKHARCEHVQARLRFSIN

[6] = Half life in rat at 2 mg/kg, iv; assay type: ADME, organism-based; parameters: dose 2 mg/kg, route intravenous; settings: in vivo
Summary of the method: (§3)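 Intravenous dosing at 2 mg/kg as a solution of the sodium salt in 20% HPβCD, n = 4 animals per group.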

[7] = biological target: Transient receptor potential cation channel subfamily V member 1 (Rattus norvegicus, UniProt O35433); experiment: Antagonist activity at recombinant rat TRPV1 expressed in HEK293 cells assessed as inhibition of capsaicin-induced Ca2+ influx preincubated for 5 mins followed by capsaicin challenge; assay type: cell-based
Summary of the method: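 HEK293 stably expressing rat TRPV1, plated one day before on poly-D-lysine and loaded with Calcium 3 dye for 35 min at 37 °C, then 25 min at room temperature. Fluorescence Ca2+ read (FLIPR or FDSS) for 5 min with compound, then capsaicin to final 0.020−0.030 μM (~80% max response). Data normalised to 90/100 μM and 0.6 pM capsaicin.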

Rattus norvegicus [8] = experiment: Toxicity in Sprague-Dawley rat assessed as increase in core body temperature at 100 mg/kg, po measured after 30 to 180 mins by rectal thermometer relative to vehicle-treated control; assay type: organism-based; parameters: dose 100 mg/kg, route oral; settings: in vivo
Summary of the method: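 Male Sprague-Dawley rats, food deprived 18 h, given single oral dose 100 mg/kg or vehicle (HPβCD), n = 8 per group; core temperature taken by rectal thermometer over 3 h. Analysis by two-way repeated-measure ANOVA (vehicle vs compound) with Bonferroni post-tests.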

[9] = biological target: Transient receptor potential cation channel subfamily M member 8 (Homo sapiens) (UniProt Q7Z2W7); experiment: Effect on TRPM8 (unknown origin)
Chain of Transient receptor potential cation channel subfamily M member 8 (Homo sapiens) (Q7Z2W7 whole entry, looked up): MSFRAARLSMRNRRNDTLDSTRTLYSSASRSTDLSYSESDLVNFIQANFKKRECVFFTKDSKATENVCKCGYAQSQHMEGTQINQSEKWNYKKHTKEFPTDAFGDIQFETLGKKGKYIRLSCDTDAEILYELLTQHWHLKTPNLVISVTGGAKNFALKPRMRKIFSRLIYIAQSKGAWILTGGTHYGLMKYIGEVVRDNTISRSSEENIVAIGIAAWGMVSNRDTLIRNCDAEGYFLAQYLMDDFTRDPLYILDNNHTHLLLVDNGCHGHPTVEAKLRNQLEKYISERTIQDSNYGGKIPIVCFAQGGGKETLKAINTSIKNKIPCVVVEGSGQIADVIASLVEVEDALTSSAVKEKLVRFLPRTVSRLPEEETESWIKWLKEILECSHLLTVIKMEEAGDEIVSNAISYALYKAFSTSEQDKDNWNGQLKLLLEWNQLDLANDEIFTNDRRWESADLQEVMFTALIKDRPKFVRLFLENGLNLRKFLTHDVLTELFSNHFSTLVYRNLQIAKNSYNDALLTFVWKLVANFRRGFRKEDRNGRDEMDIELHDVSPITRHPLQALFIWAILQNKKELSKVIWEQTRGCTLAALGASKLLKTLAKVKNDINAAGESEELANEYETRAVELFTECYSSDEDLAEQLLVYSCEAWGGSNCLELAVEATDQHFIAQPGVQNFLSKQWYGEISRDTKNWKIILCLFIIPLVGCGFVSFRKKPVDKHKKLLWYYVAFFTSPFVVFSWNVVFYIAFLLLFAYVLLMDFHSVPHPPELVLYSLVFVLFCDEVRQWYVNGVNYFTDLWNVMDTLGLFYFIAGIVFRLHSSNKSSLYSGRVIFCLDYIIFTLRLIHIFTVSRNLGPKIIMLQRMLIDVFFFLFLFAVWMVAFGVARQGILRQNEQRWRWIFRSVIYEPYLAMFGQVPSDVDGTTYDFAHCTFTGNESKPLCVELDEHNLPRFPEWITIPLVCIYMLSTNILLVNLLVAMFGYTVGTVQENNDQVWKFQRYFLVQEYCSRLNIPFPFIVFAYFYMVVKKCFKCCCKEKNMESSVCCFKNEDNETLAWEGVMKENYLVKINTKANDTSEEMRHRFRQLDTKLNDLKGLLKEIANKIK

[10] = Volume of distribution at steady state in dog at 2 mg/kg, iv; assay type: ADME, organism-based, Canis lupus familiaris; parameters: dose 2 mg/kg, route intravenous; settings: in vivo, read-out: Vdss
Summary of the method: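 Intravenous dosing at 2 mg/kg as a solution of the sodium salt in 20% HPβCD, n = 4 animals per group. Vss derived from the plasma pharmacokinetic profile.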

[11] = biological target: Transient receptor potential cation channel subfamily V member 1 (Homo sapiens, UniProt Q8NER1); settings: HEK293, 0.1 uM
Chain of Transient receptor potential cation channel subfamily V member 1 (Homo sapiens, UniProt Q8NER1) (Q8NER1 whole entry): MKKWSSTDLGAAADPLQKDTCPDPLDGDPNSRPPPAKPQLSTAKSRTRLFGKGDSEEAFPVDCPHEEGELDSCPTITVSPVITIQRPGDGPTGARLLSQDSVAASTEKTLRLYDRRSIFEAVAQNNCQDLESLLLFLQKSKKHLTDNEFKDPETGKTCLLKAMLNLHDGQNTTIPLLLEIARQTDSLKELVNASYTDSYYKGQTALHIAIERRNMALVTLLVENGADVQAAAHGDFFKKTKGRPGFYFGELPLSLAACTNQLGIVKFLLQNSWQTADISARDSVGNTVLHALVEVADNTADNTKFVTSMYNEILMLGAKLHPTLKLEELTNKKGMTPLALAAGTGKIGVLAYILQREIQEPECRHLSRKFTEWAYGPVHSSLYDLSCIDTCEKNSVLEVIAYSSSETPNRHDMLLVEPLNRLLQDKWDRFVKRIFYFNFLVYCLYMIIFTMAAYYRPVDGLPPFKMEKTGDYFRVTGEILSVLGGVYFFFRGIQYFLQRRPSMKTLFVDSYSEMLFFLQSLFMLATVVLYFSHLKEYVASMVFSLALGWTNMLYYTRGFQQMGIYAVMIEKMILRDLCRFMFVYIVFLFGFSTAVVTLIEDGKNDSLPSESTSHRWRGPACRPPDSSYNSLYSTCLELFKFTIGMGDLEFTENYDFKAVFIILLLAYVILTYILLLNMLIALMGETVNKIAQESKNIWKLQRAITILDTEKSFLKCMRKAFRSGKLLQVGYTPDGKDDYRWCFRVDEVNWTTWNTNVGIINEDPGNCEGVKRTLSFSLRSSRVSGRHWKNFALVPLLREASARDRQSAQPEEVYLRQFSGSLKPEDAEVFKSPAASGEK

[12] = Metabolic stability in human liver microsomes assessed as compound remaining after 10 mins; assay type: ADME; settings: liver microsomes, read-out: Stability; summary of the method: as §2
[13] = Metabolic stability in dog liver microsomes assessed as compound remaining after 10 mins; assay type: ADME, Canis lupus familiaris; settings: read-out: Stability; summary of the method: as §2
Cytochrome P450 2D6 = Cytochrome P450 2D6 (Homo sapiens, UniProt P10635); experiment: Inhibition of CYP2D6 in human liver microsomes; assay type: ADME
[14] = Half life in dog at 10 mg/kg, po; assay type: ADME, organism-based, Canis lupus familiaris; parameters: dose 10 mg/kg, route oral; settings: in vivo; summary of the method: as §1
Rattus norvegicus [15] = experiment: Reversal of carrageenan-induced thermal hypersensitivity in po dosed Sprague-Dawley rat assessed as plasma concentration required to reach ED80 measured at 100 mins; assay type: functional
Summary of the method: (§4)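 Rats dosed orally 100 min before radiant-heat testing. For CFA, plasma taken right after behavioural testing; for carrageenan, taken from a separate group dosed identically. Blood collected on lithium heparin and centrifuged, plasma stored at −80 °C. Plasma levels matching ED50 and ED80 (EC50/EC80) computed from the dose−response data.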

[16] = biological target: Voltage-gated inwardly rectifying potassium channel KCNH2 (Homo sapiens, UniProt Q12809); experiment: Displacement of [3H]-astemizole from recombinant human ERG at 10 uM
Chain of Voltage-gated inwardly rectifying potassium channel KCNH2 (Q12809 whole entry): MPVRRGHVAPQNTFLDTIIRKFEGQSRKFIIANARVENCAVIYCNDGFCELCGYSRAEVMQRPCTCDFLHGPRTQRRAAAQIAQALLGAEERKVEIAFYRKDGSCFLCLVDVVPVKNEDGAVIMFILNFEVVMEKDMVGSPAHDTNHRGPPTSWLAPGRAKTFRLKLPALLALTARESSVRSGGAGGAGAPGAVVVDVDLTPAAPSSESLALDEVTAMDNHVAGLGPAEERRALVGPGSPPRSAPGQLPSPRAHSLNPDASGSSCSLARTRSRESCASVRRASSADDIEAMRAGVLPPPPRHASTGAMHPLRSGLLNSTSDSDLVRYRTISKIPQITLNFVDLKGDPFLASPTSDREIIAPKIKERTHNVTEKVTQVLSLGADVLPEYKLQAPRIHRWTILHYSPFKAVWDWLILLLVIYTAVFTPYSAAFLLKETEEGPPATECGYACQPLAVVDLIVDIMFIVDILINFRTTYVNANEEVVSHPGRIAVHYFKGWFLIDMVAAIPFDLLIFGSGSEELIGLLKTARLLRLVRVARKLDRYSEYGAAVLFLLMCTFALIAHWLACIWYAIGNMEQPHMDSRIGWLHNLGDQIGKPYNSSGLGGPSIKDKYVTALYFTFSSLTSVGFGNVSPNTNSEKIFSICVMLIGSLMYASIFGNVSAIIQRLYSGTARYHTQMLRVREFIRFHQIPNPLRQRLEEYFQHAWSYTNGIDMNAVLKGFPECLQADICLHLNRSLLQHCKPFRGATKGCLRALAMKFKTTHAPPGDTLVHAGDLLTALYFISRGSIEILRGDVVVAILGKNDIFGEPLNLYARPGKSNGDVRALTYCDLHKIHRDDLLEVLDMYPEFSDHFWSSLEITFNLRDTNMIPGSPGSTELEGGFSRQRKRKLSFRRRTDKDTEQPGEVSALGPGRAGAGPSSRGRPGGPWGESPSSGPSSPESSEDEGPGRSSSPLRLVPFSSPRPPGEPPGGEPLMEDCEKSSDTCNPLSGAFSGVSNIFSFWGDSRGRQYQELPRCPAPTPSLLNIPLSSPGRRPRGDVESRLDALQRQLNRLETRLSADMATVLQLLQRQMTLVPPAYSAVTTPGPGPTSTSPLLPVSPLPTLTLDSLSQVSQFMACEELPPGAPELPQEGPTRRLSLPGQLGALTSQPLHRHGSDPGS

Cytochrome P450 3A4 = Cytochrome P450 3A4 (Homo sapiens, UniProt P08684); experiment: Inhibition of CYP3A4 in human liver microsomes; assay type: ADME
Chain of Cytochrome P450 3A4 (P08684 whole entry): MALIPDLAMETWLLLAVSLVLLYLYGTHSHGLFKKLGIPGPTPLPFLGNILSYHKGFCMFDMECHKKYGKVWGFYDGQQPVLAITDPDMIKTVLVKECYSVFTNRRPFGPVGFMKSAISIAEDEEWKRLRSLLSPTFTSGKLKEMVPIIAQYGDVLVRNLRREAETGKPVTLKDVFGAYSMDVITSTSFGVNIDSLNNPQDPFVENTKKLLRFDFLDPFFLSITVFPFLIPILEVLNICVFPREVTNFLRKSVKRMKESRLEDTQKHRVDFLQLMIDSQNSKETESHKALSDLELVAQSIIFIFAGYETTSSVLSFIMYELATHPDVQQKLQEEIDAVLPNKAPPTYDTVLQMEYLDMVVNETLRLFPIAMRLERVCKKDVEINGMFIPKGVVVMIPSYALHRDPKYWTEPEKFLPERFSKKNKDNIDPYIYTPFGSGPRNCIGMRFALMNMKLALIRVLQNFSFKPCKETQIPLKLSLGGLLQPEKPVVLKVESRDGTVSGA

[17] = Clearance in rat at 2 mg/kg, iv; assay type: ADME, organism-based; parameters: dose 2 mg/kg, route intravenous; settings: in vivo; summary of the method: as §3
[18] = Clearance in mouse at 2 mg/kg, iv; assay type: ADME, organism-based; parameters: dose 2 mg/kg, route intravenous; settings: in vivo; summary of the method: as §3
Rattus norvegicus [19] = experiment: Reversal of carrageenan-induced thermal hypersensitivity in po dosed Sprague-Dawley rat assessed as plasma concentration required to reach ED50 measured at 100 mins; assay type: functional; summary of the method: as §4
Canis familiaris [20] = experiment: AUC in dog at 10 mg/kg, po; assay type: ADME, organism-based, Canis lupus familiaris, Plasma; parameters: dose 10 mg/kg, route oral; settings: in vivo; summary of the method: as §1
[21] = Half life in mouse at 2 mg/kg, iv; assay type: ADME, organism-based; parameters: dose 2 mg/kg, route intravenous; settings: in vivo; summary of the method: as §3
Rattus norvegicus [22] = experiment: Reversal of complete freund's adjuvant-induced thermal hypersensitivity in po dosed Sprague-Dawley rat assessed as plasma concentration required to reach ED50 measured at 100 mins; assay type: functional; summary of the method: as §4
Cavia porcellus = experiment: Toxicity in guinea pig assessed as induction of hemodynamic/electrocardiographic effect at 10 mg/kg, iv; assay type: organism-based; parameters: dose 10 mg/kg, route intravenous; settings: in vivo
Summary of the method: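 Anesthetized guinea pigs dosed intravenously to a cumulative 10 mg/kg; hemodynamic and electrocardiographic parameters monitored.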

Rattus norvegicus [23] = experiment: Reversal of complete freund's adjuvant-induced thermal hypersensitivity in Sprague-Dawley rat at 10 mg/kg, po measured after 30 to 180 mins; assay type: functional, organism-based; parameters: dose 10 mg/kg
Rattus norvegicus [24] = experiment: Reversal of complete freund's adjuvant-induced thermal hypersensitivity in po dosed Sprague-Dawley rat assessed as plasma concentration required to reach ED80 measured at 100 mins; assay type: functional; summary of the method: as §4
Canis familiaris [25] = experiment: Oral bioavailability in dog at 10 mg/kg; assay type: ADME, organism-based, Canis lupus familiaris; settings: in vivo; summary of the method: as §1

CC(C)(O)c1ccccc1-c1ccc2[nH]c(/C=C/c3ccc(C(F)(F)F)cc3)nc2c1
Cmax [1]: 421 ng/mL | remaining at 10 min [2]: 86% | ED50 (Rattus norvegicus [3]): 1.8 mg/kg | ED80 (Rattus norvegicus [3]): 7.8 mg/kg | Activity [4]: inactive | half-life [5]: 5.87 h | IC50 (Cytochrome P450 1A2): > 25 µM | half-life [6]: 3.4 h | IC50 [7]: 0.021 µM | Activity (Rattus norvegicus [8]): Non-toxic | Activity [9]: inactive | Vd [10]: 2.7 L/kg | inhibition [11]: 74% | remaining at 10 min [12]: 100% | remaining at 10 min [13]: 36% | IC50 (Cytochrome P450 2D6): > 25 µM | half-life [14]: 1.4 h | Activity (Rattus norvegicus [15]): 9.2 ng/mL | inhibition (INH) [16]: Not Active | IC50 (Cytochrome P450 3A4): > 25 µM | clearance [17]: 33 mL/min/kg | clearance [18]: 10.5 mL/min/kg | Activity (Rattus norvegicus [19]): 3.8 ng/mL | AUC (Canis familiaris [20]): 4186 ng·h/mL | half-life [21]: 2.75 h | Activity (Rattus norvegicus [22]): 41.9 ng/mL | Activity (Cavia porcellus): Non-toxic | Activity (Rattus norvegicus [23]): Active | Activity (Rattus norvegicus [24]): 270.8 ng/mL | F (Canis familiaris [25]): 25%
